Test results taken from ChEMBL document CHEMBL2046381, “Defining the mechanism of action and enzymatic selectivity of psammaplin A against its epigenetic targets” (J Med Chem, 2012).
Calls of active or inactive are those of the source.

What was measured:
[1] = biological target: T1, Histone deacetylase-like amidohydrolase (Alcaligenes sp. (strain DSM 11172) (Bordetella sp. (strain FB188))) (UniProt Q70I53); test: Inhibition of Bordetella sp. (strain FB188) N-terminus His-tagged HDAH expressed in Escherichia coli BL21 (DE3) up to 100 uM; conditions: Alcaligenaceae bacterium FB188
T1 sequence (whole entry): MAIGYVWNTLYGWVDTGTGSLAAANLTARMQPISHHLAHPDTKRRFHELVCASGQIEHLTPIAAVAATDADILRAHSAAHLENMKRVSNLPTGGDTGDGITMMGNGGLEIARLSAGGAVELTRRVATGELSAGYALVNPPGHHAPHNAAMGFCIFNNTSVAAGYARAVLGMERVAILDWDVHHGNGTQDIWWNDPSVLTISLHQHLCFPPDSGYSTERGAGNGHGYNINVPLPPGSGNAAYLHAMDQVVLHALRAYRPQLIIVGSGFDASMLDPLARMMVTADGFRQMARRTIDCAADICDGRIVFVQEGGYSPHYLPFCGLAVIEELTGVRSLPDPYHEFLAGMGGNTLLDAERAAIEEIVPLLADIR
Outline: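 Recombinant N-terminal His6-tagged HDAH from Bordetella strain FB188, expressed in E. coli BL21, purified on zinc-loaded His-Trap column, eluted with 500 mM imidazole, dialyzed into assay buffer (>98% pure by SDS-PAGE). Tested directly against compounds; thiols generated in situ from disulfides with TCEP.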

[2] = biological target: T2, Protein deacetylase HDAC6 (Homo sapiens, UniProt Q9UBN7); test: Inhibition of human recombinant HDAC6 using Boc-lys(Ac)-AMC as substrate preincubated for 20 mins with substrate measured after 60 mins by fluorescence analysis
T2 sequence (Q9UBN7 whole entry): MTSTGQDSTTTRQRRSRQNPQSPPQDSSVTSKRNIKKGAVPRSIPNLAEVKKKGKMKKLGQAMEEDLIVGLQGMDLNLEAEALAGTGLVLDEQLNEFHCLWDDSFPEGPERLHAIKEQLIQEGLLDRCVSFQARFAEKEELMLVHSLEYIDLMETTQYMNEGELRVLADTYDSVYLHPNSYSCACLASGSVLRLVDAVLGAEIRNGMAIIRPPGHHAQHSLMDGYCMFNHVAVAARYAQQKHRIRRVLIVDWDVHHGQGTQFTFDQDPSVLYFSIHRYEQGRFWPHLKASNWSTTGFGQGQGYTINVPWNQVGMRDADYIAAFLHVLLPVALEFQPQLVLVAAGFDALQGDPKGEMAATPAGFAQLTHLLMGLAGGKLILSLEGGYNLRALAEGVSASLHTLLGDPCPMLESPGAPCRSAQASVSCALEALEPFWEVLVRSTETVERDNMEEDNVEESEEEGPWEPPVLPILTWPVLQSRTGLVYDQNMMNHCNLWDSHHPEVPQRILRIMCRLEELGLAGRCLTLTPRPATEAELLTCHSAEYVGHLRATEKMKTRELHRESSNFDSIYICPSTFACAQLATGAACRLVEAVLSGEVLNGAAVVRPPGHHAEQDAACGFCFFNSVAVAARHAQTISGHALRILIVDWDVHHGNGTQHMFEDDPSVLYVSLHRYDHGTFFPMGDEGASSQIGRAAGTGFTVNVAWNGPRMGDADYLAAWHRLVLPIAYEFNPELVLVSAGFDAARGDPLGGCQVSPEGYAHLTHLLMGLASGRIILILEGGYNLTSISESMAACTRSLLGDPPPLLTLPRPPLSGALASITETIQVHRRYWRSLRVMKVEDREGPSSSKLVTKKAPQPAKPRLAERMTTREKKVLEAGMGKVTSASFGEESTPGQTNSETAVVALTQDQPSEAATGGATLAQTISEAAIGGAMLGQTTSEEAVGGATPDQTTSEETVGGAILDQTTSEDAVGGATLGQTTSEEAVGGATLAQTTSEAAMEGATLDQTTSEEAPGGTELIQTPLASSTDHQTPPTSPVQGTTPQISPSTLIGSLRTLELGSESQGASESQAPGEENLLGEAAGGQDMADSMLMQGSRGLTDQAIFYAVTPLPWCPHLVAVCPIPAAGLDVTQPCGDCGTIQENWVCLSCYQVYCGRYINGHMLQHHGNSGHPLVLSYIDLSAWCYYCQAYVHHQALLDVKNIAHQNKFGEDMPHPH

Histone deacetylase 1 = Histone deacetylase 1 (Homo sapiens, UniProt Q13547); test: Inhibition of human recombinant HDAC1 using Boc-lys(Ac)-AMC as substrate preincubated for 20 mins with substrate measured after 60 mins by fluorescence analysis
[3] = biological target: DNA (cytosine-5)-methyltransferase 1 (Homo sapiens, UniProt P26358); test: Inhibition of full length N-terminal His6-tagged human DNMT1 at 120 uM after 1 hr by fluorescence analysis
Outline: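 Baculovirus-expressed DNMT1 (80 nM final) with SAM (10 μM final) and hemimethylated hairpin oligo (125 nM final) in MOPS buffer pH 6.5 with 1 mM DTT, 1 h room temperature. Stopped with Gla1 plus 125 μM SAH, developed 7 h; fluorescence Ex 485/Em 520 nm. Thiols made in situ by TCEP reduction; no SAM as full-inhibition control.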

A549 = test: Growth inhibition of human A549 cells after 96 hrs by sulphorhodamine B assay; format: functional; conditions: A549, 96 h
Outline: (§1)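 SRB growth assay; MCF7 and WI38 seeded 4000 cells/well, A549 2000 cells/well, attached overnight, then exposed to freshly made drug solutions (0.1 to 50 μM) for 96 h. Fixed with cold 10% TCA, stained with 0.4% SRB; absorbance at 540 nm as percent of untreated control, IC50 from mean absorbance.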

MCF7 = test: Growth inhibition of human MCF7 cells after 96 hrs by sulphorhodamine B assay; format: functional; conditions: MCF7, 96 h; outline: as §1

Sequence of Histone deacetylase 1 (Q13547 whole entry): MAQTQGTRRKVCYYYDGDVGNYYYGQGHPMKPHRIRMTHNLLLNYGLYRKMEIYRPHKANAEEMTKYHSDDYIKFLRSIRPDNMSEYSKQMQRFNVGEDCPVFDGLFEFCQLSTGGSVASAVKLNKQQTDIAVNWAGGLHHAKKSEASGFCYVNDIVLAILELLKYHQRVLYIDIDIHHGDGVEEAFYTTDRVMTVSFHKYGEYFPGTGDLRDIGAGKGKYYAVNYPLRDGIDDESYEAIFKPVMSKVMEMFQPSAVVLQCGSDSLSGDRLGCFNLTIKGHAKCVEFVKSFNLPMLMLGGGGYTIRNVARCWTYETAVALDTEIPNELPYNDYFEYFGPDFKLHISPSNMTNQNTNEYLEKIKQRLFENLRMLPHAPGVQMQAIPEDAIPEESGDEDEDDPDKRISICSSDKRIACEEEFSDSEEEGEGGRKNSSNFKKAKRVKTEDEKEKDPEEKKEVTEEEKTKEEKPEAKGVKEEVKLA
Sequence of DNA (cytosine-5)-methyltransferase 1 (P26358 whole entry): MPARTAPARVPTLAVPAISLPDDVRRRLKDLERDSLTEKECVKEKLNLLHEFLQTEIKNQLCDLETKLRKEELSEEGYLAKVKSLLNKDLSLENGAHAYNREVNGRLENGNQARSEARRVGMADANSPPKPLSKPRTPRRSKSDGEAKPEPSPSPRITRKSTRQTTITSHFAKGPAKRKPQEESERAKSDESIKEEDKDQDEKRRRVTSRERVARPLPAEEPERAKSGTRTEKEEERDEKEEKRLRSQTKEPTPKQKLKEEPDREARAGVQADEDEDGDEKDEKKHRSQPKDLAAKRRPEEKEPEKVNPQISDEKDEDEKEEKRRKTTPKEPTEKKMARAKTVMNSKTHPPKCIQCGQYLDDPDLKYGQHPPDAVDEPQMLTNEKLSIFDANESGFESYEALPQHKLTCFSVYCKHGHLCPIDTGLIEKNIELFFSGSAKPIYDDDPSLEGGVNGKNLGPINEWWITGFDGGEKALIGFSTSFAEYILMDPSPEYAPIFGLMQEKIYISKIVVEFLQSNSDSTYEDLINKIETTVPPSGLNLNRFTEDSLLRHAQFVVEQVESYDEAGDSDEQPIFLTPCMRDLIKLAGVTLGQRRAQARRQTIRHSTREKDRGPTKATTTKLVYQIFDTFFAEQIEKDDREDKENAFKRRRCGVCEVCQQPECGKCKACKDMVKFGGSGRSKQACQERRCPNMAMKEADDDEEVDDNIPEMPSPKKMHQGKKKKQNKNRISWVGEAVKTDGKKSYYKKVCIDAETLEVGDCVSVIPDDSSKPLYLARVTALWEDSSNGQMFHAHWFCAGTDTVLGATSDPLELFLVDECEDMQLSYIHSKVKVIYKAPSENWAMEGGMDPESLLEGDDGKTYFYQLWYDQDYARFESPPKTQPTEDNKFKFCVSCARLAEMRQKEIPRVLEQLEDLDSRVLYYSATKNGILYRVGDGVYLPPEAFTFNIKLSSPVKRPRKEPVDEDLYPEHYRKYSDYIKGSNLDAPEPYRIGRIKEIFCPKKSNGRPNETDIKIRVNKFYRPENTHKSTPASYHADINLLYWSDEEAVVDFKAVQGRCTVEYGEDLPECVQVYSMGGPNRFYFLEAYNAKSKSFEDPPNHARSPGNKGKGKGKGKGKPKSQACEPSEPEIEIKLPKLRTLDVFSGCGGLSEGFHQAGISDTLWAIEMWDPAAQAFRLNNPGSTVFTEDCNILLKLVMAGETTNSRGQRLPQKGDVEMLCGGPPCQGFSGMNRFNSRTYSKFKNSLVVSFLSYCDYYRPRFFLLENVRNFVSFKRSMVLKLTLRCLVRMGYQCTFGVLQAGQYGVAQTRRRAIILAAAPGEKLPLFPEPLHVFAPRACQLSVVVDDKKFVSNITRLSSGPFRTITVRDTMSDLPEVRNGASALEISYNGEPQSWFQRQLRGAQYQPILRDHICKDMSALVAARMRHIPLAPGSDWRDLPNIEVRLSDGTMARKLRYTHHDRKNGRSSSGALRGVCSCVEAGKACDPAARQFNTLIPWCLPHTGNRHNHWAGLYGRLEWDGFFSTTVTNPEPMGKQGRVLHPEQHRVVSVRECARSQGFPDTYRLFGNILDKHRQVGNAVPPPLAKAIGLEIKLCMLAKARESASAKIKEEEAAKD

| Structure (SMILES) | inhibition [1] | IC50 [2] | IC50 (Histone deacetylase 1) | inhibition [3] | GI50 (A549) | GI50 (MCF7) |
| --- | --- | --- | --- | --- | --- | --- |
| COc1cc(C/C(=N\O)C(=O)NCCSSCCNC(=O)/C(Cc2ccc(SC)c(OC)c2)=N/O)ccc1SC | inactive |  |  |  |  |  |
| O=C(NCCS)/C(Cc1cccc([N+](=O)[O-])c1)=N/O | inactive | 1200 nM | 1 nM | inactive |  |  |
| O=C(NCCSSCCNC(=O)/C(Cc1cccc([N+](=O)[O-])c1)=N/O)/C(Cc1cccc([N+](=O)[O-])c1)=N/O | inactive |  |  |  |  |  |
| COc1cc(C/C(=N\O)C(=O)NCCSSCCNC(=O)/C(Cc2cc(I)c(OC)c(OC)c2)=N/O)cc(I)c1OC | inactive |  |  |  |  |  |
| O=C(NCCSSCCNC(=O)/C(Cc1cc(Br)cc([N+](=O)[O-])c1)=N/O)/C(Cc1cc(Br)cc([N+](=O)[O-])c1)=N/O | inactive |  |  |  |  |  |
| CSCCNC(=O)C(=O)Cc1ccc(O)c(Br)c1 | inactive | 30000 nM | 7300 nM |  | > 50000 nM | 18300 nM |
| COc1ccc(CC(=O)C(=O)NCCS)cc1Br | inactive | 250 nM | 1100 nM |  |  |  |
| O=C(NCCSSCCNC(=O)/C(Cc1ccc(F)cc1)=N/O)/C(Cc1ccc(F)cc1)=N/O | inactive |  |  |  |  |  |
| O=C(NCCS)/C(Cc1ccc(O)cc1)=N/O | inactive | 1700 nM | 4 nM | inactive |  |  |
| COc1ccc(C/C(=N\O)C(=O)NCCS)cc1OC | inactive | 2700 nM | 3 nM | inactive |  |  |
| CSc1ccc(C/C(=N\O)C(=O)NCCS)cc1 | inactive | 1300 nM | 2 nM | inactive |  |  |
| O=C(CCc1ccc(O)c(Br)c1)NCCSSCCNC(=O)CCc1ccc(O)c(Br)c1 | inactive | 20200 nM | > 50000 nM |  |  |  |
| O=C(NCCSSCCNC(=O)/C(Cc1cc(Br)c(O)c(Br)c1)=N/O)/C(Cc1cc(Br)c(O)c(Br)c1)=N/O | inactive |  |  |  |  |  |
| O=C(NCCCSCCNC(=O)/C(Cc1ccc(O)c(Br)c1)=N/O)/C(Cc1ccc(O)c(Br)c1)=N/O | inactive |  |  | inactive |  |  |
| CO/N=C(\Cc1ccc(OC)c(Br)c1)C(=O)NCCSSCCNC(=O)/C(Cc1ccc(OC)c(Br)c1)=N/OC | inactive | > 50000 nM | 220 nM |  |  |  |
| COc1ccc(C/C(=N\O)C(=O)NCCSC)cc1Br |  | > 50000 nM | 23300 nM |  |  |  |
| N/N=C(\Cc1ccc(O)c(Br)c1)C(=O)NCCSSCCNC(=O)/C(Cc1ccc(O)c(Br)c1)=N/N | inactive | 5000 nM | 6100 nM |  | 18800 nM | 3810 nM |
| COc1cc(C/C(=N\O)C(=O)NCCS)ccc1SC | inactive | 1400 nM | 0.6 nM |  |  |  |
| O=C(NCCS)/C(Cc1ccc(F)cc1)=N/O | inactive | 2900 nM | 7 nM | inactive |  |  |
| CN(C)c1ccc(C/C(=N\O)C(=O)NCCS)cc1 | inactive | 2300 nM | 1 nM | inactive |  |  |
| COc1cc(C/C(=N\O)C(=O)NCCS)cc(I)c1OC | inactive | 270 nM | 1 nM | inactive |  |  |

| Structure (SMILES) | inhibition [1] | IC50 [2] | IC50 (Histone deacetylase 1) | inhibition [3] | GI50 (A549) | GI50 (MCF7) |
| --- | --- | --- | --- | --- | --- | --- |
| CN(C)c1ccc(C/C(=N\O)C(=O)NCCS)cc1Br | inactive | 700 nM | 4 nM | inactive |  |  |
| COc1ccc(C/C(=N\N)C(=O)NCCSC)cc1Br | inactive | > 50000 nM | 12600 nM |  |  |  |
| COc1ccc(C/C(=N\O)C(=O)NCCS)cc1I | inactive | 240 nM | 1 nM | inactive |  |  |
| O=C(NCCS)/C(Cc1cc(Br)c(O)c(Br)c1)=N/O | inactive | 790 nM | 0.2 nM | inactive |  |  |
| CO/N=C(\Cc1ccc(OC)c(Br)c1)C(=O)NCCSC | inactive | > 50000 nM | > 50000 nM |  |  |  |
| O=C(NCCCCCCNC(=O)/C(Cc1ccc(O)c(Br)c1)=N/O)/C(Cc1ccc(O)c(Br)c1)=N/O | inactive |  |  | inactive |  |  |
| COc1ccc(C/C(=N\N)C(=O)NCCS)cc1Br | inactive | 320 nM | 6 nM |  |  |  |
| CSc1ccc(C/C(=N\O)C(=O)NCCSSCCNC(=O)/C(Cc2ccc(SC)c(Br)c2)=N/O)cc1Br | inactive |  |  |  |  |  |
| CSc1ccc(C/C(=N\O)C(=O)NCCS)cc1Br | inactive | 190 nM | 0.48 nM | inactive |  |  |
| CO/N=C(\Cc1ccc(OC)c(Br)c1)C(=O)NCCS | inactive | 2700 nM | 15 nM | inactive |  |  |
| COc1ccc(CC(=O)C(=O)NCCSC)cc1Br | inactive | > 50000 nM | > 50000 nM |  |  |  |
| COc1ccc(C/C(=N\N)C(=O)NCCSSCCNC(=O)/C(Cc2ccc(OC)c(Br)c2)=N/N)cc1Br | inactive | > 50000 nM | 3000 nM |  |  |  |
| COc1ccc(C/C(=N\O)C(=O)NCCSSCCNC(=O)/C(Cc2ccc(OC)c(OC)c2)=N/O)cc1OC | inactive |  |  |  |  |  |
| O=C(NCCSSCCNC(=O)/C(Cc1ccc(O)cc1)=N/O)/C(Cc1ccc(O)cc1)=N/O | inactive |  |  |  |  |  |
| CN(C)c1ccc(C/C(=N\O)C(=O)NCCSSCCNC(=O)/C(Cc2ccc(N(C)C)cc2)=N/O)cc1 | inactive |  |  |  |  |  |
| COc1ccc(C/C(=N\O)C(=O)NCCSSCCNC(=O)/C(Cc2ccc(OC)c(I)c2)=N/O)cc1I | inactive |  |  |  |  |  |
| CSc1ccc(C/C(=N\O)C(=O)NCCSSCCNC(=O)/C(Cc2ccc(SC)cc2)=N/O)cc1 | inactive |  |  |  |  |  |
| O=C(NCCS)/C(Cc1cc(Br)cc([N+](=O)[O-])c1)=N/O | inactive | 740 nM | 5 nM | inactive |  |  |
| CN(C)c1ccc(C/C(=N\O)C(=O)NCCSSCCNC(=O)/C(Cc2ccc(N(C)C)c(Br)c2)=N/O)cc1Br | inactive |  |  |  |  |  |
| COc1ccc(C/C(=N\O)C(=O)NCCSSCCNC(=O)/C(Cc2ccc(OC)c(Br)c2)=N/O)cc1Br |  | 2000 nM | 43 nM |  |  |  |
| COc1ccc(CC(=O)C(=O)NCCSSCCNC(=O)C(=O)Cc2ccc(OC)c(Br)c2)cc1Br | inactive | 8000 nM | 9000 nM |  |  |  |
